Holding throughout (format): ADME, organism-based
What all share (set-up): dose 16 mg/kg, route intravenous
Holding throughout (conditions): in vivo

Series [1] can be described thus: Drug uptake in Wistar rat kidney collecting duct cells obtained after tissue digestion with 0.04% protease digestion for 30 mins at 4 or 16 mg/kg, iv after 12 hrs post dose by light-microscopic immunocytochemistry. Summed up: (§1)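 Male Wistar rats (200–250 g) received a single tail-vein gentamicin dose (3 per time group), with saline-injected rats as controls. Under pentobarbital, rats were perfused with PBS, then 2% glutaraldehyde in 10 mM phosphate (pH 7.2), and kidneys postfixed overnight at 4°C. Paraffin sections (5 μm) were treated with 6% H₂O₂, 1.0% NaBH₄ and 1 N HCl, then protease at 30°C. Staining used rabbit anti-GM serum 1:5,000 (overnight, 4°C), then HRP anti-rabbit IgG with DAB.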

Series [2] is described as follows: Drug uptake in Wistar rat Kidney endothelium cells obtained after tissue digestion with 0.04% protease digestion for 15 mins to 60 mins at 4 or 16 mg/kg, iv after 1 hrs post dose by light-microscopic immunocytochemistry. In short, it runs like this:
as §1

Series [3] can be described thus: Drug uptake in Wistar rat kidney collecting duct cells obtained after tissue digestion with 0.04% protease digestion for 2 hrs at 4 or 16 mg/kg, iv after 12 hrs post dose by light-microscopic immunocytochemistry. In short, it runs like this: as §1
The nature of series [4]: Drug uptake in nuclei of Wistar rat kidney distal tubule cells obtained after tissue digestion with 0.04% protease digestion for 15 mins at 4 or 16 mg/kg, iv after 12 hrs post dose by light-microscopic immunocytochemistry. Summed up: as §1
A short description of series [5]: Drug uptake in Wistar rat Kidney endothelium cells obtained after tissue digestion with 0.04% protease digestion for 2 hrs mins at 4 or 16 mg/kg, iv after 1 hrs post dose by light-microscopic immunocytochemistry. In short, it runs like this:
as §1

The nature of series [6]: Drug uptake in Wistar rat kidney collecting duct cells obtained after tissue digestion with 0.04% protease digestion for 15 mins at 4 or 16 mg/kg, iv after 12 hrs post dose by light-microscopic immunocytochemistry. Summed up:
as §1

A short description of series [7]: Drug uptake in Wistar rat Kidney glomeruli cells obtained after tissue digestion with 0.04% protease digestion for 15 mins to 2 hrs mins at 4 or 16 mg/kg, iv after 12 hrs post dose by light-microscopic immunocytochemistry. In short, it runs like this:
as §1

The nature of series [8]: Drug uptake in cytoplasm of Wistar rat kidney distal tubule cells obtained after tissue digestion with 0.04% protease digestion for 15 mins at 4 or 16 mg/kg, iv after 12 hrs post dose by light-microscopic immunocytochemistry. Summed up:
as §1

Series [9] can be described thus: Drug uptake in cytoplasm of Wistar rat kidney distal tubule cells obtained after tissue digestion with 0.04% protease digestion for 2 hrs at 4 or 16 mg/kg, iv after 12 hrs post dose by light-microscopic immunocytochemistry. Summed up:
as §1

Series [10] in a line: Drug uptake in Wistar rat kidney proximal tubule S2 obtained after tissue digestion with 0.04% protease digestion for 2 hrs mins at 4 or 16 mg/kg, iv after 12 hrs post dose by light-microscopic immunocytochemistry. Summed up:
as §1

Series [11] is described as follows: Drug uptake in Wistar rat kidney proximal tubule […] cells obtained after tissue digestion with 0.04% protease digestion for 15 mins at 4 or 16 mg/kg, iv after 12 hrs post dose by light-microscopic immunocytochemistry. In short, it runs like this: as §1
Series [12] in a line: Drug uptake in Wistar rat Kidney Henle's loop cells obtained after tissue digestion with 0.04% protease digestion for 15 mins to 2 hrs mins at 4 or 16 mg/kg, iv after 12 hrs post dose by light-microscopic immunocytochemistry. In short, it runs like this:
as §1

The nature of series [13]: Drug uptake in Wistar rat kidney proximal tubule S1 obtained after tissue digestion with 0.04% protease digestion for 2 hrs mins at 4 or 16 mg/kg, iv after 12 hrs post dose by light-microscopic immunocytochemistry. Summed up:
as §1

Series [14] in a line: Drug uptake in Wistar rat Kidney endothelium cells obtained after tissue digestion with 0.04% protease digestion for 15 mins to 2 hrs mins at 4 or 16 mg/kg, iv after 12 hrs post dose by light-microscopic immunocytochemistry. Summed up: as §1

For the sequence GENTAMICIN, the Drug uptake entry was “Active” in series [1]; “Active” in series [2]; “Not Active” in series [3]; “Active” in series [4]; “Not Active” in series [5]; “Active” in series [6]. The Drug uptake result in series [7] was “Not Active”; in [8], “Active”; in series [9], “Not Active”; in series [10], “Active”; in series [11], “Not Active”; in series [12], “Not Active”. For the same sequence, the Drug uptake entry is “Active” in series [13] and “Not Active” in series [14].
